Compound activity: PubChem BioAssay, several laboratories
M1 ag – M1 muscarinic receptor agonism. CHO-M1 cells, Fluo-4 calcium fluorescence, agonist mode; hits give high values. B-score at 10 µM. actives 3% (n = 64,000). AID 626;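 active = fluorescence rise, raw or as B-score row- and column-corrected plate score, outside the 99.7% band of its plate's samples, either direction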
D1 allo mod – allosterically modulates the human D1 dopamine receptor. P21728. HEK293 D1, CRE-luciferase, dopamine EC30 potentiation; actives deviate in either direction. B-score at 10 µM. actives 5.9% (n = 58,000);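 active = luminescence count or its row- and column-corrected plate score outside the 99.7% band of the plate's sample wells, on either side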
RORa activator – activates the human nuclear receptor RORA; CHO-K1 Gal4-RORA LBD luciferase reporter, luminescence; percent increase over mock-subtracted basal signal; activation, % at 10 µM; actives 1.5% (n = 65,000); AID 560;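 active = activation above the mean of all tested compounds plus 3 SD, cut at about 49% in these data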;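 also: 0% = DMSO-treated RORA cells and 100% = added signal equal to DMSO minus mock-transfected cells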
Target sequence (P35398 whole entry, looked up, the tested form may be a part): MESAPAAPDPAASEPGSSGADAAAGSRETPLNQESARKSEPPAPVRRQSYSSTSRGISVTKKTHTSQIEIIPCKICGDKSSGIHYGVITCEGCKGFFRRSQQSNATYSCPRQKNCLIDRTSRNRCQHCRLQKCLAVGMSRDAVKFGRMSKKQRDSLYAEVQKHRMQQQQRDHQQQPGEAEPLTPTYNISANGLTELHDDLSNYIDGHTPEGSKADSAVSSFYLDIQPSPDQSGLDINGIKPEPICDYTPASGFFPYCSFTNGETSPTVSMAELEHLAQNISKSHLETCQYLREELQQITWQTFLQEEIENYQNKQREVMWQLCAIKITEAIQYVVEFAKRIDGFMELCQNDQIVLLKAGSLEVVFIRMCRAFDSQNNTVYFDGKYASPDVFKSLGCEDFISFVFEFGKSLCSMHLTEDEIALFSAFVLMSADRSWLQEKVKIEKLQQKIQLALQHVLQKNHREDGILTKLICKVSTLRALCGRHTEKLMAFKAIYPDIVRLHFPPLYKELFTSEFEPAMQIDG
M1 antagonist – antagonists of rat M1 muscarinic receptor. actives 3.4% (n = 64,000). CHO-M1 cells, Fluo-4 calcium, ACh EC80 antagonist mode; hits give low values. AID 628. B-score at 10 µM. P08482;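 active = calcium fluorescence response, raw or row-and-column corrected B-score, differing from the plate sample mean either way at a set confidence level, mostly lower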
SF-1 act – activators of human nuclear receptor SF-1. Q13285. CHO-K1 Gal4-SF-1 LBD luciferase reporter; % increase over DMSO SF-1-specific signal. activation, % at 10 µM. actives 1.9% (n = 65,000). AID 522;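 active = activation above the mean activation of all tested compounds plus 3 SD, cut at about 50% in these data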
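System: CHO-K1 cells with Gal4–hSF-1 LBD chimera plus Gal4-driven luciferase; quantity: 4,000 CHO-K1 cells per well; compound: one dose, 10 µM compound, 1% DMSO; times: 20 h compound treatment, 37 °C; measured by: SteadyLite luciferase luminescence; read-out: percent activation versus DMSO; benchmarks: DMSO and mock-transfected background; replicates: one test per compound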
HePTP inhibitor – inhibitors of human HePTP phosphatase; recombinant HePTP phosphatase activity, OD absorbance; actives 0.64% (n = 110,000); inhibition, % at 20 µM; P35236; in the data active = inhibition above about 50%;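 also: plate controls were vehicle for no effect and reference inhibitor for full effect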
D1 PAM confirm – D1 receptor (human) allosteric modulation, confirmed. shares compounds with D1 allo mod. HEK293 D1 CRE-luciferase, dopamine EC30 potentiation; hits give high values. luminescence at 10 µM. actives 88% (n = 2,200);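 active = luminescence in either of two replicates above the same-plate mean plus 3 SD of the low-dose dopamine control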
D1 no dopamine – D1 (human) signaling in absence of dopamine | luminescence at 10 µM | shares compounds with D1 allo mod | AID 646 | actives 0.8% (n = 1,900) | HEK293 D1 CRE-luciferase, luminescence, no dopamine; hits give high values; in the data active = luminescence above about 3900
Isoprot counter – alters isoproterenol CRE-luciferase response in HEK293 cells. actives 63% (n = 2,200). HEK293 D1 CRE-luciferase, isoproterenol EC30 counter-screen. AID 647. calls only at 10 µM. shares compounds with D1 allo mod;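 active = luminescence in either replicate above plate mean of wells with a partly effective reference agonist dose plus 3 SD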;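 also: isoproterenol raises cAMP through native beta-adrenoceptor Gs so signal bypasses D1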
An asterisk follows results filed as active; i = inactive; / = no result given; + = active, no number. A selection: hits, their analogues and other compounds. The true share with any hit is near 8.2%.

SMILES | M1 ag | D1 allo mod | RORa activator | M1 antagonist | SF-1 act | HePTP inhibitor | D1 PAM confirm | D1 no dopamine | Isoprot counter
c1cncc(-c2nnc3n2N=C(c2cccs2)CS3)c1 | 0.019 | 4.1* | -8 | -1.3 | -19 | 8 | 15800* | 1740 | +
COc1ccc(-c2nnc3sc(C(C)N4C(=O)c5ccccc5C4=O)nn23)cc1 (stereo not drawn) | 0.99 | 9.3* | -16 | -0.032 | -4 | -6 | 10292* | 1588 | +
CCOC(=O)c1oc2ccccc2c1NC(=O)c1ccccc1OC | 1.1 | 4.5* | -17 | 0.32 | -2 | -1 | 11400* | 1632 | +
CC1=Nn2c(nnc2-c2n[nH]c3c2CCC3)SC1 | -0.85 | -0.0096 | -6 | 0.75 | -14 | 4 | / | / | /
CC(NC(=O)Nc1nnc(C(F)(F)F)s1)N1C(=O)C2C3C=CC(C3)C2C1=O (stereo not drawn) | 0.47 | -0.12 | 24 | -0.0012 | -6 | -2 | / | / | /
CC(=O)NS(=O)(=O)c1ccc(NS(=O)(=O)Cc2ccccc2)cc1 | / | / | / | / | / | 0 | / | / | /
CC(C)c1ccc(-c2nc(N3CCCCC3)[nH]c(=O)c2C#N)cc1 | 0.55 | 5.5* | -2 | 0.43 | -6 | -6 | 19464* | 1772 | i
COC(=O)CN(c1ccc(C(C)C)cc1)S(=O)(=O)c1c(C)[nH]c(=O)[nH]c1=O | 0.011 | -0.64 | -6 | 0.73 | 6 | 3 | / | / | /
O=C(CCN1C(=O)C2C3C=CC(C3)C2C1=O)Nc1c(F)cccc1F (stereo not drawn) | 0.19 | -0.018 | -18 | 0.17 | -28 | -5 | / | / | /
CC(C)(C)C1CCc2onc(C(=O)N3CCOCC3)c2C1 (stereo not drawn) | 1 | 6* | -2 | -0.48 | -6 | 5 | 10148* | 1516 | +
CCC(=O)n1nc(NCc2ccc(OC)c(OC)c2)nc1NCc1ccc(OC)c(OC)c1 | 0.56 | 6* | 13 | 0.0066 | -8 | 10 | 15072* | / | +
O=c1c2cc(Cl)ccc2[nH]c(=S)n1Cc1ccco1 | 0.94 | 2.8* | 5 | -0.6 | -7 | 1 | 9744* | 1436 | i
CC(C)NC(=O)Cn1c(SCC(=O)N2CCCCCC2)nc2ccccc21 | -0.0015 | -1.5 | 11 | -0.21 | -4 | 5 | / | / | /
O=C(c1ccco1)N1CCN(c2nc(C3CC3)nc3sc4c(c23)CCCC4)CC1 | 0.79 | 6.9* | 6 | 0.17 | -16 | 8 | 15256* | 1564 | i
CCOc1ccc2nc(NC(=O)CSc3nc4c(c(=O)n(C)c(=O)n4C)n3C(C)C)sc2c1 | -0.49 | 4* | -21 | 1.2 | -10 | 10 | 10912* | 1684 | +
COc1ccc(Cn2c(=O)n(Cc3ccco3)c(=N)c3c4c(sc32)COC(C)(C)C4)cc1 | 1.9 | 21* | -14 | 0.038 | 2 | -4 | 22180* | 1932 | +
c1cncc(-c2nnc3n2CCC3)c1 | 0.1 | -0.14 | -11 | 0.049 | -5 | -1 | / | / | /
Cc1ccc(N(Cc2ccco2)C(=O)c2cccc(S(=O)(=O)N(C)C)c2)cc1 | -0.16 | 3* | -6 | 0.95 | -12 | 7 | 11896* | 1544 | +
CCCCCN=C(C)c1c(O)c2ccccc2oc1=O | -0.79 | 2.7 | 19 | -0.52 | 18 | 4 | / | / | /
O=c1oc(-c2ccccc2)nc2sc3c(c12)CCCCC3 | / | / | / | / | / | 6 | / | / | /
CCC(Sc1nc2n[nH]c(C)c2c(=N)n1-c1cccc(Cl)c1)C(=O)NCCOC (stereo not drawn) | -0.75 | 5.1* | -12 | -0.54 | -1 | / | 11752* | 1764 | +
CCOC(=O)C1=CN(C)C=C(C(=O)OCC)C1c1ccsc1 | 0.83 | 5.8* | -10 | 2.2* | 2 | 0 | 4896 | 1708 | i
Cc1cc2nc3s/c(=C/c4ccc5c(c4)OCO5)c(=O)n3c2cc1C | / | / | / | / | / | 6 | / | / | /
c1ccc2c(c1)nc(N1CCOCC1)c1nncn12 | / | / | / | / | / | 2 | / | / | /
COc1ccccc1Nc1nc(N)nc(CSc2nncn2C)n1 | 0.4 | 12* | -1 | 0.24 | 4 | 5 | 6088 | / | i
SMILES | M1 ag | D1 allo mod | RORa activator | M1 antagonist | SF-1 act | HePTP inhibitor | D1 PAM confirm | D1 no dopamine | Isoprot counter
CCCc1nc(N2CCOCC2)c(C#N)c2c1CCCC2 | -0.27 | 6.5* | -5 | 0.36 | 4 | 7 | 7888* | 1524 | i
O=C(c1cccs1)c1coc2ccc(O)c(CN3CCOCC3)c12 | 0.034 | 18* | -5 | -0.44 | -13 | 9 | 20688* | / | +
O=C(CN1CCN(Cc2ccccc2)CC1)c1ccc(Br)cc1 | -0.4 | 0.4 | 20 | 0.3 | -8 | 5 | / | / | /
COc1cc(N/C(=N/S(=O)(=O)c2ccccc2)c2ccccc2)ncn1 | 0.52 | 6.4* | 16 | -0.61 | 49 | -2 | 14612* | 1720 | i
COc1ccc(OCC(=O)Nc2cc3oc4ccccc4c3cc2OC)cc1 | / | / | / | / | / | 0 | / | / | /
Cc1c(-c2ccccc2)nc(N)c(C#N)c1-c1ccco1 | 0.091 | 5* | 4 | -0.16 | -9 | -1 | 15044* | 1636 | i
CCCN1C2CCCC1CC(NC(=O)c1ccccc1)C2 (stereo not drawn) | -0.094 | / | -7 | -2.5 | 10 | 8 | / | / | /
Cc1sc(NC(=O)c2ccco2)c(C(N)=O)c1C | / | / | / | / | / | 4 | / | / | /
CCCCn1cc(C(C)(C)C)c(C#N)c1NC(C)=O | -0.11 | 6* | 11 | 0.5 | 18 | -9 | 9748* | 1536 | +
O=C(c1ccc(C#Cc2ccccc2)cc1)N1CCN(C/C=C/c2ccccc2)CC1 | / | / | / | / | / | 5 | / | / | /
COc1ccc(Cc2nnc(SCC(=O)N3CCN(c4ccccc4)CC3)o2)cc1 | -1.5 | 0.67 | 17 | -0.0076 | -11 | -3 | / | / | /
N#CC1=C(N)Oc2n[nH]c(-c3cccs3)c2C1c1ccsc1 (stereo not drawn) | 0.43 | 4.4* | -2 | 0.15 | -8 | 11 | 6176* | 1692 | i
c1ccc2c(c1)nc(Nc1ccc3c(c1)OCO3)c1nnnn12 | 0.73 | 8.6* | 38 | 0.69 | 18 | 1 | 10812* | 1496 | +
O=C1N=C(N2CCOCC2)S/C1=C\c1cccnc1 | / | / | / | / | / | 1 | / | / | /
O=C(NCc1cccs1)C1CC(c2ccccc2O)=NO1 (stereo not drawn) | -0.0068 | 2.8* | 17 | -0.13 | 22 | 6 | 6344* | 1416 | i
COc1ccc2c(c1OC)C(=O)N(c1ccc(I)cc1)C2 | / | / | / | / | / | -6 | / | / | /
